Results from different studies.
Target: Serine/threonine-protein kinase tousled-like 2 (TLK2, Homo sapiens, UniProt Q86UE8)

SMILES | read-out | mode | method | tested at | measurement | result
O=C(Nc1cnn(-c2csc(C(=O)NC3COC3)c2)c1)Nc1c(F)cccc1Cl | enzyme activity | inhibitor | – | 5 µM | remaining activity | 109%
COc1ccc2cc(OCC3(C(=O)O)CN(C(=O)c4ccc(F)cc4)C3)ccc2c1 | cell-free assay | – | competition with immobilised ligand | 1 µM | remaining binding | 100%
CNC(=O)c1cc(Oc2ccc(NC(=O)Nc3ccc(Cl)c(C(F)(F)F)c3)cc2)ccn1 | enzyme activity | inhibitor | – | 0.3 µM | inhibition | -9%
O=C1Nc2ccc(Cl)cc2C1=Cc1cc(Cl)c(O)c(Cl)c1 | cell-free assay | – | – | 0.5 µM | remaining signal | 105%
C[C@H](c1ccc(F)cc1)N(Cc1cccc(C(=O)O)c1)C(=O)c1cnc2ccccc2c1 | cell-free assay | – | competition with immobilised ligand | 1 µM | remaining binding | 97%
CCCOc1ccc(OC)c(F)c1C(=O)c1ccc(C(=O)N[C@@H]2CNC[C@H]2NC(=O)c2ccc3[nH]ncc3c2)cc1 | enzyme activity | inhibitor | – | 10 µM | remaining activity | 90%
CCCCNc1ncc2c(-c3ccc(F)cc3)nn(C[C@H]3CC[C@H](N)CC3)c2n1 | target engagement in cells | inhibitor | chemoproteomics | 20 mM | inhibition | -20.7%
O=C(Nc1cnn(-c2csc(C(=O)NC3COC3)c2)c1)Nc1ccccc1Cl | enzyme activity | inhibitor | – | 5 µM | remaining activity | 99.1%
C[S+]([O-])c1ccc(-c2nc(-c3ccncc3)c(-c3ccc(F)cc3)[nH]2)cc1 (centres unmarked) | cell-free assay | – | – | 0.5 µM | remaining signal | 96.5%
CC(C)(C)c1nc(-c2cccc(NS(=O)(=O)c3c(F)cccc3F)c2F)c(-c2ccnc(N)n2)s1 | enzyme activity | inhibitor | radiometric | 1 µM | remaining activity | 96%
c1ccc(CNc2nc(N3CCOc4ccccc43)nc3c2CCCC3)cc1 | target engagement in cells | inhibitor | chemoproteomics | 20 mM | inhibition | -6.8%
O=C(NC[C@@H]1[C@H]2CN(C(=O)OCc3cc(C(F)(F)F)cc(C(F)(F)F)c3)C[C@@H]12)c1ccc2[nH]nnc2c1 | cell-free assay | – | competition with immobilised ligand | 1 µM | remaining binding | 90%
COc1cc(Nc2c(C#N)cnc3cc(OCCCN4CCN(C)CC4)c(OC)cc23)c(Cl)cc1Cl | cell-free assay | – | – | 0.5 µM | remaining signal | 92.2%
O=C1NC(c2ccccn2)Sc2ccccc21 (centres unmarked) | cell-free assay | – | competition with immobilised ligand | 1 µM | remaining binding | 96%
Cc1cc(NC(=O)c2cccc3cc(-c4cccc5[nH]nc(N)c45)ccc23)ccc1F | enzyme activity | inhibitor | – | 0.1 µM | activity vs control | 100%
CN(C)c1ncnc(-c2ccc3nc(Nc4cc(CN5CCN(C(=O)CC(F)(F)F)CC5)ccn4)[nH]c3c2)c1Cl | cell-free assay | – | competition with immobilised ligand | 1 µM | remaining binding | 100%
CCN(CC)c1ccc(C2=NNC(=O)CC2C)cc1[N+](=O)[O-] (centres unmarked) | enzyme activity | inhibitor | – | 10 µM | remaining activity | 82%
Cc1ccc(C(=O)NCc2ccsc2)cc1C#Cc1cn(C(C)C)c2ncnc(N)c12 | enzyme activity | inhibitor | – | 1 µM | activity vs control | 97%
O=C1NC(=O)c2cc(Nc3ccc(F)cc3)c(Nc3ccc(F)cc3)cc21 | cell-free assay | – | – | 0.5 µM | remaining signal | 93.5%
CCC(=O)N[C@@H]1CC[C@H](C(=O)N(C)c2ccc(-c3nc4ccccc4o3)cc2)C1 | cell-free assay | – | competition with immobilised ligand | 1 µM | remaining binding | 100%
